Measured values reported in ChEMBL document CHEMBL3351408, “Bioactive diterpenoids and flavonoids from the aerial parts of Scoparia dulcis” (J Nat Prod, 2014).

Tests used:
[1] = molecular target: T1, Peroxisome proliferator-activated receptor gamma (Mus musculus, UniProt P37238); experiment: Agonist activity at mouse PPARgamma expressed in HEK293 cells co-expressing with Gal4 reporter vector after 24 hrs by dual-luciferase reporter assay; type: cell-based
T1 sequence (P37238 whole entry): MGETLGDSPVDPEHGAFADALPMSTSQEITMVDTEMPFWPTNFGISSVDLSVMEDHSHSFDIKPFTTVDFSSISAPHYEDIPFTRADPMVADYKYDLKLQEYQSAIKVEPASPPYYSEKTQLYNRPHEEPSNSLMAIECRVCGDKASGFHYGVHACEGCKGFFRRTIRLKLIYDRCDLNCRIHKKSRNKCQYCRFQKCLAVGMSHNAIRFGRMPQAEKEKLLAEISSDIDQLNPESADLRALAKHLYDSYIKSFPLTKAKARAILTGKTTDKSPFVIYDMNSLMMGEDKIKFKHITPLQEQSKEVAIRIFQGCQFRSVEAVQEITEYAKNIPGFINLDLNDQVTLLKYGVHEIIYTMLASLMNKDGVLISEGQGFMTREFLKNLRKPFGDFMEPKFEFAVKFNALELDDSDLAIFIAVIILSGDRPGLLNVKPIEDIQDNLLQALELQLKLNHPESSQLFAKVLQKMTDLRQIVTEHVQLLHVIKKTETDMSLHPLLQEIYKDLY
In short: (§1)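 HEK-293 cells grown in DMEM with 10% FBS at 37 °C under 5% CO2 and plated at 1 × 10^4 cells/well. Cells co-transfected with pCMX-Gal-mPPARγ-LBD and MH100×4TK-Luc reporter, using Renilla as internal control. Compounds added at a range of concentrations for 24 h, then dual-luciferase read-out. EC50 is the concentration giving half-maximal fold activation; Emax is the maximal fold activation. Means ± SD from four independent experiments.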

[2] = molecular target: T2, Peroxisome proliferator-activated receptor gamma (Mus musculus) (UniProt P37238); experiment: Agonist activity at mouse PPARgamma expressed in HEK293 cells co-expressing with Gal4 reporter vector assessed as fold activation after 24 hrs by dual-luciferase reporter assay; type: cell-based; in short: as §1
T2 sequence (whole entry): T1 sequence (P37238 whole entry)

[3] = Inhibition of Saccharomyces cerevisiae alpha-glucosidase

SMILES | EC50 [1] [µM] | Emax [2] | IC50 [3] [µM]
C=C1[C@@H](CC/C(C)=C/CO)[C@@]2(C)CCC[C@](C)(C(=O)O)[C@@H]2[C@H](OC(=O)c2ccccc2)[C@H]1OC(C)=O | 0.9 | 24.7 | 
CC(=O)O[C@@H]1[C@@H](OC(=O)c2ccccc2)[C@@H]2[C@](C)(CCC[C@@]2(C)C(=O)O)[C@H](CC/C(C)=C/CO)[C@@]12CO2 | > 100 |  | 
C=C1[C@@H](CC/C(C)=C/CO)[C@@]2(C)CCC[C@](C)(C(=O)O)[C@@H]2[C@H](OC(=O)c2ccccc2)[C@H]1O | > 100 |  | 
COc1ccc(-c2oc3cc(O)cc(O)c3c(=O)c2O[C@@H]2O[C@H](COC(=O)/C=C/c3ccc(O)cc3)[C@@H](O)[C@H](O)[C@H]2O)cc1OC | > 100 |  | 
O=c1cc(-c2ccc(O)cc2)oc2c([C@@H]3OC[C@H](O)[C@H](O)[C@H]3O)c(O)cc(O)c12 | > 100 |  | 
COc1ccc(-c2cc(=O)c3c(O)c(OC)c(O)c(OC)c3o2)cc1O | 4.3 | 2 | 
CN(CCOc1ccc(CC2SC(=O)NC2=O)cc1)c1ccccn1 (centres undefined) |  | 11.8 | 
C[C@@]12CC[C@]3(C1)[C@H](CC2=O)C[C@@H](OC(=O)c1ccccc1)[C@@H]1[C@]3(C)CCC[C@]1(C)C(=O)O [4-EPI-SCOPADULCIC ACID B] | > 100 |  | 14.6
C[C@H]1O[C@H](O[C@H]2[C@H](O)[C@@H](O)[C@@H](O[C@H]3[C@H](O)[C@@H](O)C(O)O[C@@H]3CO)O[C@@H]2CO)[C@H](O)[C@@H](O)[C@@H]1N[C@H]1C=C(CO)[C@@H](O)[C@H](O)[C@H]1O (some centres undefined) [ACARBOSE] |  |  | 3760
O=c1cc(-c2ccc(O)cc2)oc2cc(O)cc(O)c12 [APIGENIN] | 24.9 | 3.4 | 
C=C(C)[C@@H]1CC[C@]2(C(=O)O)CC[C@]3(C)[C@H](CC[C@@H]4[C@@]5(C)CC[C@H](O)C(C)(C)[C@@H]5CC[C@]43C)[C@@H]12 [BETULINIC ACID] | > 100 |  | 
COc1c(O)cc2oc(-c3ccc(O)cc3)cc(=O)c2c1O [HISPIDULIN] | 7.3 | 11.3 | 
COc1c(O[C@@H]2O[C@H](CO)[C@@H](O)[C@H](O)[C@H]2O)cc2oc(-c3ccc(O)cc3)cc(=O)c2c1O [HISPIDULOSIDE] | > 100 |  | 
O=c1cc(-c2ccc(O)c(O)c2)oc2cc(O)cc(O)c12 [LUTEOLIN] | 2.3 | 7.6 | 
COc1ccc(-c2cc(=O)c3c(O)c(OC)c(O[C@@H]4O[C@H](CO[C@@H]5O[C@@H](C)[C@H](O)[C@@H](O)[C@H]5O)[C@@H](O)[C@H](O)[C@H]4O)cc3o2)cc1 [PECTOLINARIN] | > 100 |  | 
C=C1C[C@@H](OC(=O)c2ccccc2)[C@@H]2[C@](C)(CCC[C@@]2(C)C(=O)O)[C@@H]1CC/C(C)=C/CO [SCOPARIC ACID A] | > 100 |  | 
O=c1cc(-c2ccc(O)cc2)oc2cc(O)c(O)c(O)c12 [SCUTELLAREIN] | 16.4 | 3.4 | 
